Entries after “also recorded” stand apart in the source; their conditions may differ. Where two headings read alike, the source gives them in different places.

This is an account of results in publication PMC11837772 (RSC Advances, 2025).

Data set [1] deals with intracellular L. donovani amastigotes. The experiment in a line: Intracellular amastigotes assay in infected macrophages. Type of data set: cell-based, Leishmania donovani. The note with it: for Percentage Reductions (%) in intracellular amastigotes: 72 h; for SI (selectivity index): CC50 (THP-1) / IC50 (intracellular amastigotes). Summed up:
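Macrophages (5 × 10^4 per chamber) adhered 2 h at 37 °C in 5% CO2, were washed with serum-free RPMI, then infected overnight with metacyclic L. donovani at 10:1 in complete RPMI 1640. Free promastigotes were washed off after 24 h, and test compound was added in duplicate for 72 h at 37 °C in 5% CO2. Giemsa-stained amastigotes per 100 macrophages were counted and expressed as a percentage of the untreated control mean.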

The test system of data set [2] is L. donovani promastigotes. Put plainly: IC50 from dose-dependent anti-promastigote activity. Type of data set: cell-based, Leishmania donovani. The following applies: 72 h, read-out: IC50 against L. donovani promastigotes. Summed up: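 Log-phase promastigotes (26 °C, M199 with 10% heat-inactivated FBS) were exposed to graded concentrations of test compound, and viability was read by MTT. Percentage viability was calculated as treated/untreated mean × 100. IC50 was extrapolated from the % viability versus concentration plot, from triplicate experiments as mean ± SEM.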

Data set [3] concerns L. donovani promastigotes. Put plainly: Primary screening against L. donovani promastigotes. The format is cell-based. The following applies: Leishmania donovani, 48 h, read-out: % inhibition (48 h). The method, boiled down: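 Promastigotes at 2 × 10^6 cells per mL in RPMI at 26 °C were given test compound at 100 μM, with DMSO (0.2%) as solvent, an amphotericin B reference and a medium-only control. Viability was read by MTT and expressed as % inhibition.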

Data set [4] has as its system L. donovani promastigotes. Put plainly: Cellular morphological alteration of promastigotes. Type of data set: cell-based, Leishmania donovani. The note with it: 48 hours, contrast microscope 40× objective. The method, boiled down: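 Exponential-phase promastigotes (grown at 26 °C in M199 with 10% heat-inactivated FBS) at 2 × 10^6 cells per mL were incubated without or with test compound or reference drug at 1 μM for 48 h. Cell shape was examined by contrast/light microscopy (40× objective) at 0 and 48 h and scored for programmed-cell-death-type morphology.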

In data set [5] the test system is THP-1 human monocytic cells. Put plainly: Cytotoxicity assay. The format is cell-based. The following applies: for Log CC50 / CC50: THP-1 human monocytic cells, 72 h, MTT; for CC50: unit printed in Table 5 only. The method, boiled down:
(§1)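 THP-1 cells in RPMI with 10% FBS were seeded at 1 × 10^6 cells per mL and held 24 h at 37 °C in humidified CO2. Medium was then replaced with test compound or standard at 100, 50, 25, 12.5 and 6.25 μM for 72 h. Viability was read by MTT (0.5 mg mL−1, 4 h, 37 °C), with formazan dissolved in DMSO and absorbance at 570 nm.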

The next data set can be described thus: Cytotoxicity assay. Type of data set: cell-based, human. The note with it: human, THP-1 human monocytic cells, pH 7.4, Log CC50, THP-1 human monocytic cells, 72 h, MTT. The method, boiled down: as §1
For another data set, the target named is T1, papain (Carica papaya, UniProt P00784).
T1 sequence (P00784 134-345): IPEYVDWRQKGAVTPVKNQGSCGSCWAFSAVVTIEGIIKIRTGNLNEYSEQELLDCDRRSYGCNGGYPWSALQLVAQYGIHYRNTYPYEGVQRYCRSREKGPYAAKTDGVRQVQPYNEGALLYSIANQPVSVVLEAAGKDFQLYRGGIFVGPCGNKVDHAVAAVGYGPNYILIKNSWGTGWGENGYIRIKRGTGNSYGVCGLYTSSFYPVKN
Put plainly: In vitro cysteine protease inhibition assay. Type of data set: biochemical. Summed up: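 Papain was run in activation buffer of sodium acetate (pH 5.5), 8 mM DTT and 4 mM EDTA, with papain […], 10 μM Bz-Arg-AMC and inhibitor at 0–32 μM (dissolved in DMSO). AMC release was followed by fluorescence (excitation 345 nm, emission 440 nm) for 120 min. IC50 came from the straight-line fit of % residual activity versus log[inhibitor].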

For another data set, the system named is L. donovani. The following applies: read-out: IC50 against L. donovani; ref Ahmed H. E. Hassan and his team; cited from earlier work.
For data set [6] the following is noted: preliminary cytotoxicity assessments; ref Ahmed H. E. Hassan and his team; cited from earlier work.
Another data set relates to SARS-CoV-2 3CL protease. The note with it: read-out: IC50 against SARS-CoV-2 3CL protease; cited from earlier work.
Setting [7] is: serial dilutions starting at 25 μM, MTT.

With `C[C@@H]1[C@H](O)[C@@H](C)/C=C/C=C/C=C/C=C/C=C/C=C/C=C/[C@H](O[C@@H]2O[C@H](C)[C@@H](O)[C@H](N)[C@@H]2O)C[C@@H]2O[C@](O)(C[C@@H](O)C[C@@H](O)[C@H](O)CC[C@@H](O)C[C@@H](O)CC(=O)O[C@H]1C)C[C@H](O)[C@H]2C(=O)O` [AmphoB, Amphotericin B, reference compound], the results for the “Percentage Reductions (%) in intracellular amastigotes” value in data set [1] (3.125 μM), in [1] (6.25 μM) and in data set [1] (12.5 μM) were 52.3%, 63.2% and 85.5%, respectively. Also, the “SI (selectivity index)” value in data set [1] worked out at 3.48. Moreover, the IC50 in [2] (Leishmania donovani) stood at 3.07 µM. In data set [3], the inhibition at 100 µM was 78.5%.
On to `CC/C(=C\c1ccc(OCC(=O)NC(Cc2ccccc2)C(=O)N2CCOCC2)cc1)[N+](=O)[O-]` (stereo not drawn) [14a, (E)-N-(1-Morpholino-1-oxo-3-phenylpropan-2-yl)-2-(4-(2-nitrobut-1-en-1-yl)phenoxy)acetamide], for which the “morphological changes of treated promastigotes” value in data set [4] is “notable morphological alterations”. The “Percentage Reductions (%) in intracellular amastigotes” value in data set [1] (3.125 μM) was 37.2%; in [1] (6.25 μM) it was 44.1%; in data set [1] (12.5 μM), 57.5%. In addition, in data set [1], the “SI (selectivity index)” value worked out at 3.55. Also, the results for the IC50 (in data set [2] (Leishmania donovani); against papain) were 11.9 µM and 9.63 ± 0.28 µM, respectively. Moreover, the inhibition at 100 µM in data set [3] stood at 84.8%. Further, the “cytotoxicity to mammalian macrophages” value in data set [5] (even at a concentration of 28 μM) was “negligible cytotoxicity; also recorded: insignificant cytotoxicity”. Besides, in “Cytotoxicity assay”, the half-maximal cytotoxic concentration (CC50) at 72 h was 28.7 µM.
Regarding `CCCCCCCC/C=C\CCCCCCCCCCCCOP(=O)([O-])OCC[N+](C)(C)C` [erufosine], the IC50 with L. donovani was 9.8 µM. In addition, in [6], the CC50 was 19.4 µM.
Consider “(E)-2-(4-(2-Nitrobut-1-en-1-yl)phenoxy)-1-(2-(thiomorpholine-4-carbonyl)pyrrolidin-1-yl)ethan-1-one [14d]”, for which the IC50 in data set [2] (setting [7]) is 7.56 µM. Moreover, in data set [5], the “Log CC50” value is listed as 0.5025 and half-maximal cytotoxicity (CC50) was put at 3.18 µM.
Taken in the same sequence, the figures for “(E)-2-(4-(2-Nitrobut-1-en-1-yl)phenoxy)-N-(1-oxo-3-phenyl-1-thiomorpholinopropan-2-yl)acetamide [14c]” were 7.24 µM, 0.5684 and 3.7 µM.
As to `O=[N+]([O-])C=Cc1ccc([N+](=O)[O-])cc1` [compound 2, 4-nitro-β-nitrostyrene], the IC50 with SARS-CoV-2 3CL protease is 0.73 µM.
With “Methyl (E)-(2-(1H-indol-3-yl)-2-(2-(4-(2-nitrobut-1-en-1-yl)phenoxy)acetamido)acetyl)valinate [14h]”, the IC50 in data set [2] (setting [7]) amounted to 10 µM. Moreover, in data set [5], the “Log CC50” value is 1.109 and the midpoint of cytotoxicity, the CC50, lay at 12.9 µM.
For `CC/C(=C\c1ccc(OCC(=O)N[C@@H](Cc2ccccc2)C(=O)N[C@@H](C)C(=O)OC)cc1)[N+](=O)[O-]` [14k, Methyl (E)-(2-(4-(2-nitrobut-1-en-1-yl)phenoxy)acetyl)phenylalanylalaninate], the inhibition at 100 µM in data set [3] was 54.8%.
For `CC/C(=C\c1ccc(OCC(=O)N[C@@H](Cc2ccccc2)C(=O)NCC(=O)OC)cc1)[N+](=O)[O-]` [14i, Methyl (E)-(2-(4-(2-nitrobut-1-en-1-yl)phenoxy)acetyl)phenylalanylglycinate], in data set [2] (Leishmania donovani), the half-inhibitory concentration (IC50) came to 5.3 µM. Also, the inhibition at 100 µM in [3] came out at 84.5%. This compound had a half-maximal cytotoxic concentration (CC50) at 72 h in “Cytotoxicity assay” of 5.15 µM.
As for “(E)-1-(2-(Morpholine-4-carbonyl)pyrrolidin-1-yl)-2-(4-(2-nitrobut-1-en-1-yl)phenoxy) ethan-1-one [14b]”, the concentration for half-maximal inhibition (IC50) in data set [2] (setting [7]) was 16.8 µM. Further, in data set [5], the “Log CC50” value came to 0.7734 and half-maximal cytotoxicity (CC50) was put at 5.93 µM.
For the compound `CC/C(=C\c1ccc(OCC(=O)N[C@@H](Cc2c[nH]c3ccccc23)C(=O)N[C@@H](C)C(=O)OC)cc1)[N+](=O)[O-]` [14j, Methyl (E)-(2-(4-(2-nitrobut-1-en-1-yl)phenoxy)acetyl)tryptophylalaninate], in data set [3], the inhibition at 100 µM stood at 65.5%.

As a reminder, the IC50 is the concentration needed to halve the response being measured. Usually inhibition stands for the share of the control response that was lost under treatment. What is called CC50 is the concentration at which the toxic effect on the cells reaches its halfway point.
